Screens: PubChem BioAssay, Johns Hopkins Ion Channel Center
KCNK9 inh – KCNK9 potassium channel inhibitors, primary screen, HEK293 cells, thallium flux; Potassium channel subfamily K member 9 (Homo sapiens), Q9NPC2; FluxOR thallium flux fluorescence; active compounds read low; B-score at 10 µM; 1.2% of 310,000 active;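 active = ratio B-score over 3 SD below the library mean, with starting fluorescence within 5 SD of its mean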;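 also: negative B-score means less thallium flux so channel inhibition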
KCNQ1 inh – inhibitors of human KCNQ1 channel, primary screen, cell-based, thallium flux, high-throughput; CHO-K1 KCNQ1, FluxOR thallium flux fluorescence; active compounds read high; 1.3% of 310,000 active; B-score at 10 µM; Potassium voltage-gated channel subfamily KQT member 1 (Homo sapiens), P51787;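 active = compounds whose thallium flux B-score, printed positive for inhibition, exceeds three library SD while starting fluorescence stays within three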;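 also: channel opened by potassium depolarization with thallium stimulus after 20 min compound exposure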
Target sequence (P51787 whole entry, looked up): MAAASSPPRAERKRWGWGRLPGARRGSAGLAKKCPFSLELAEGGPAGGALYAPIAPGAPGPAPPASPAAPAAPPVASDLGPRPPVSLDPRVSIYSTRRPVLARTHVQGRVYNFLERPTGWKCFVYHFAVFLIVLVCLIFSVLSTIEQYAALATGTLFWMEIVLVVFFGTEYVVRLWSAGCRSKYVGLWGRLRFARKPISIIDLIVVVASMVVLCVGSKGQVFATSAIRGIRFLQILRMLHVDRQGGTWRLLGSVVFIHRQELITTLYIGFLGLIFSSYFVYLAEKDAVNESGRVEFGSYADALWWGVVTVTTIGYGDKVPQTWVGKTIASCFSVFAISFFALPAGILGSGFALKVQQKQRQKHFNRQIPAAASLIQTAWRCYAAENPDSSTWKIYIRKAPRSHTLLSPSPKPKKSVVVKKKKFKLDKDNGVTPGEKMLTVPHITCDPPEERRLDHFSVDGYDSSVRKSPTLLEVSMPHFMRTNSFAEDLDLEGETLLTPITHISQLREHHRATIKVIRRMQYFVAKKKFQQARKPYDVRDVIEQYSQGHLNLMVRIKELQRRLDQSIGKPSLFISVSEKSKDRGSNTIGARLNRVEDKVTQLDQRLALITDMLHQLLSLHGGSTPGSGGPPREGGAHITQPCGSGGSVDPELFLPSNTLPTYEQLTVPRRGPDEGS
Kir21 block – inhibitors of mouse Kir2.1 inward-rectifier potassium channel; Inward rectifier potassium channel 2 (Mus musculus), P35561; HEK293-Kir2.1, FluxOR thallium flux fluorescence; active compounds read low; B-score at 10 µM; 0.85% of 310,000 active;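 active = fluorescence ratio B-score at or below minus 3 SD of library scores, with starting-brightness B-score within 2 SD, cut at about -4.2 in these data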;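 also: channel flux triggered by added potassium and thallium sulfate stimulus; B-score of peak minus minimum fluorescence over baseline after thallium stimulus; more negative B-score means stronger Kir2.1 block with less thallium influx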
KCNK3 inh – human KCNK3 channel inhibitors, primary screen, CHO cells, FluxOR thallium flux, B-score. Potassium channel subfamily K member 3 (Homo sapiens), O14649. FluxOR fluorescence; active compounds read low. B-score at 10 µM. 0.84% of 340,000 active. AID 602410, 2012;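 active = B-score under library mean minus 4 SD, starting fluorescence ratio at most library mean plus 5 SD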;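 also: more negative B-score means stronger inhibition of thallium flux through KCNK3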
KCNQ1 act – potentiators or activators of KCNQ1 channel, primary screen, cell-based, thallium flux, high-throughput; B-score at 10 µM; CHO-K1 KCNQ1, thallium flux FluxOR fluorescence; active compounds read high; 0.35% of 310,000 active;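 active = fluorescence ratio B-score, a plate-corrected score, at least three library SD, with initial intensity B-score within 5 SD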
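System: CHO-K1 cells stably expressing KCNQ1 / Medium: assay buffer for compound exposure, DMSO matched across wells / Reagent: thallium- and potassium-containing depolarizing buffer / Compound: one concentration, matched DMSO / Incubation: 20 min compound pretreatment at room temperature / Measured by: kinetic FluxOR fluorescence, 10 s baseline plus 110 s post-stimulus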
hERG rescue – hERG rescue from dofetilide block, primary screen, cell-based, CHO-hERG, FluxOR thallium flux, dofetilide IC70. dofetilide IC70 present. activation (rescue from dofetilide block), less the hit threshold, % at 10 µM. 0.51% of 310,000 active. AID 1511, 2009;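 active = activation above the mean of controls blocked by dofetilide plus 5 SD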;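 also: thallium influx through hERG after potassium depolarization seen as dye fluorescence rise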
KCNK9 inh conf – KCNK9 potassium channel inhibitors, confirmation, HEK293 cells, thallium flux, duplicate; 43% of 4,900 active; shares compounds with KCNK9 inh; AID 492992, 2010; FluxOR thallium flux fluorescence; inhibition, % at 10 µM;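 active = thallium signal inhibited by more than 5 SD of the compound-free buffer control wells, on both duplicate plates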;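 also: 0% = assay buffer control wells without compound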
Kir21 sel – mouse Kir2.1 channel inhibition, confirmation, selectivity assay for KCNK9 modulator project, cell-based, HEK293, thallium flux; shares compounds with KCNK9 inh; Kir2.1 cells, FluxOR thallium flux fluorescence; inhibition, % at 10 µM; 4% of 4,900 active; AID 492993, 2010;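 active = thallium signal drop more than 5 SD beyond the mean of the no-compound control wells, seen in both duplicate plates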;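 also: signal is fluorescence rise after thallium addition divided by baseline fluorescence; plate controls were assay buffer only for no effect and full block by chlorpromazine control for full effect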
KCNK9 uninduced – thallium flux in non-induced HEK293 cells, confirmation, counter-screen for KCNK9 inhibitor project, cell-based, second counter screen, non-induced KCNK9-HEK293; inhibition, % at 10 µM; shares compounds with KCNK9 inh; FluxOR thallium flux; 40% of 4,900 active; AID 492997, 2010;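 active = thallium signal drop beyond 5 SD of the untreated control mean, on both duplicate plates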;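 also: plate controls were buffer only IC0 wells for no effect and SID17386958 at its maximal inhibitory level for full effect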
* hit, by the source's call; i = inactive; · = no result given. Hits are enriched below; roughly 3.7% of the tested compounds scored in any of these assays.

SMILES | KCNK9 inh | KCNQ1 inh | Kir21 block | KCNK3 inh | KCNQ1 act | hERG rescue | KCNK9 inh conf | Kir21 sel | KCNK9 uninduced
COc1ccc(S(=O)(=O)Nc2ncccc2C)c2ccccc12 | i | i | -0.53 | i | i | 0 | · | · | ·
COc1ccc2c(c1)-c1c(sn(-c3ccc(OC)c(OC)c3)c1=S)C(C)(C)N2 | i | i | 1.7 | i | i | -4 | i | i | i
CC(C)(C)OC(=O)N1CCCC(C(=O)Nc2cccc(C(=O)NCCCCc3ccccc3)c2)C1 (stereo not drawn) | · | · | · | i | · | · | · | · | ·
Cc1ccc(SCCNC(=O)/C=C/c2ccc(Cl)cc2)cc1 | i | i | 0.37 | i | i | -6 | · | · | ·
O=C(c1cccs1)N(Cc1ccco1)c1nc(-c2ccc(F)cc2)cs1 | -14* | 6* | -2.2 | -14* | i | -6 | 64%* | i | 48%*
O=C(N/N=C/c1ccncc1)c1ccccc1OCc1ccc(Br)cc1 | -8.9* | i | -0.74 | i | i | -9 | i | i | i
Cc1ccccc1C(=O)NNC(=O)C1CC(=O)N(Cc2ccccc2)C1 (stereo not drawn) | i | i | -0.12 | i | i | -6 | · | · | ·
COC(=O)c1cc(NC(=O)Nc2cc(OC)ccc2OC)cc(C(=O)OC)c1 | -11* | i | 2.2 | i | i | -16 | 31%* | i | i
CC(C)CN(C(=O)COC(=O)c1cccn1C)c1c(N)n(Cc2ccccc2)c(=O)[nH]c1=O | i | i | -0.94 | i | i | -10 | · | · | ·
O=C(CN(C(=O)c1ccc(Cl)cc1)C1CCCCC1)Nc1ccc(Cl)c([N+](=O)[O-])c1 | i | i | -1.5 | i | i | -8 | · | · | ·
Cc1cc(C)c(OC2(c3ccccc3)OC(=O)c3ccccc32)c(C)c1 (stereo not drawn) | -17* | i | 1.8 | i | i | -9 | 69%* | i | 47%*
CCN(N=O)c1ccc(C=C2C=Cc3ccccc32)cc1 | · | · | · | i | · | · | · | · | ·
CCCOc1ccccc1N/C(=N/c1nc(C)cc(C)n1)NC(=O)COc1ccc(OC)cc1 | -27* | 10* | -0.38 | i | i | -15 | 77%* | i | 41%*
CCN(CC)CCn1c(SCC(=O)Nc2cccc(OC)c2)nc2c(sc3ccccc32)c1=O | -12* | i | -0.02 | i | i | -21 | 48%* | i | 32%*
CC(/C=C1\SC(=S)N(C(C(=O)O)c2ccccc2)C1=O)=C\c1ccccc1 (stereo not drawn) | i | i | 1.4 | i | i | -19 | i | i | i
O=C(CSc1ncnc2sc3c(c12)CCCC3)N1CCC(c2noc3ccc(F)cc23)CC1 | i | i | 0.55 | i | i | -22 | i | i | i
CC[C@]12C(=O)N(C)C[C@H]([C@@H]3C(=O)N(C)C(=O)[C@@H]31)N2C(=O)c1ccc(F)cc1 | · | · | · | i | · | · | · | · | ·
Cc1nn2c(N3CCCC3)cc(C(C)C)nc2c1-c1ccccc1 | -8.3* | i | -0.33 | i | i | -12 | 58%* | i | 45%*
CCc1ccc(OCCCCN(C)Cc2ccccc2)cc1 | i | i | -6.1* | i | i | -9 | i | i | i
COc1ccc(CNC(=O)C2CCN(c3cc(C(=O)Nc4cccc(OC)c4)ccn3)CC2)cc1 | i | i | 0.54 | i | i | -13 | · | · | ·
COc1ccc(S(=O)(=O)Nc2cccc(-c3ccc(N4CCCCCC4)nn3)c2)c(OC)c1 | i | i | -0.88 | i | i | -3 | · | · | ·
O=C(Nc1ccccc1Cc1ccccc1)c1oc2ccccc2c1COc1ccccc1 | -8.7* | i | 2.7 | i | i | -5 | 51%* | i | 31%*
CCOC(=O)c1[nH]c(CN2CCN(c3ccc(OC)cc3)CC2)c(C(=O)OCC)c1C | i | i | -0.18 | i | i | -8 | i | i | i
COc1cccc(C(C(=O)NC2CCCC2)N(C(=O)c2csnn2)C2CC2)c1 (stereo not drawn) | i | i | 2.4 | i | i | -10 | · | · | ·
c1ccc(-c2cc3c(N4CCN(c5ncccn5)CC4)ncnc3s2)cc1 | i | i | 0.66 | i | i | -10 | i | i | i
SMILES | KCNK9 inh | KCNQ1 inh | Kir21 block | KCNK3 inh | KCNQ1 act | hERG rescue | KCNK9 inh conf | Kir21 sel | KCNK9 uninduced
Cc1ccc(-c2ccc(C(=O)Nc3ccccc3)o2)c2ccccc12 | i | 6* | 0.9 | i | i | -17 | i | i | i
O=C(COC(=O)c1oc2ccccc2c1CSc1ccc(Cl)cc1)NC1CCCC1 | -8.1* | 10* | 0.64 | i | i | -6 | 32%* | 36%* | 50%*
COc1ccccc1OCCC(=O)NNC(=O)c1ccccc1F | · | · | · | i | · | · | · | · | ·
Fc1ccc(-c2nc3ccccc3[nH]2)cc1 | i | i | -0.07 | i | i | -10 | · | · | ·
CCOC(=O)/C(=N\Nc1ccccc1Cl)N1CCN(c2ccccc2OC)CC1 | -10* | i | 0.7 | i | i | -11 | 32%* | i | 29%*
Cc1cc(C(=O)Nc2ccc(N3CCCC3)c(Cl)c2)ccc1[N+](=O)[O-] | i | i | -2.1 | i | i | -2 | · | · | ·
O=C(c1ccc(Cl)c(S(=O)(=O)N2CCOCC2)c1)N(c1ccccn1)C1CCCCC1 | i | i | -0.73 | i | i | -4 | i | i | i
CCCCNC(=O)c1onc(CSc2cccc3ccccc23)c1C(=O)O | i | i | -1.5 | i | i | -14 | i | i | i
CCCCOC(=O)Cn1c(-c2ccccc2)nc2ccccc2c1=O | -11* | i | 1.2 | i | i | -7 | 56%* | i | 52%*
Cc1cccc(N2CCN(C(=O)CCC(=O)N3CC(C)Oc4ccc(C)cc43)CC2C)c1 (stereo not drawn) | i | i | 0.83 | i | i | -13 | i | i | i
